From ChEMBL document CHEMBL3872222, “Synthesis of novel curcuminoids accommodating a central β-enaminone motif and their impact on cell growth and oxidative stress” (Eur J Med Chem, 2016) come the findings set out here.

≈ marks a conversion by molar mass, not a printed value. Some results are limits rather than exact numbers.

A short description of data set [1]: Growth inhibition of human EAhy926 cells measured after 72 hrs by SRB assay. The class given is cell-based. The conditions noted are these: EA.hy 926, 72 h. A digest of the protocol: (§1)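 20000 cells/well treated after 1 day at 1, 5, 10, 25 μM, serum-free, for 3 days. Fixed with 50% TCA 1 h at 4 °C, stained 30 min with 0.4% sulforhodamine B in 1% acetic acid, rinsed with 1% acetic acid, dye dissolved in 10 mM Tris, absorbance 490 nm; triplicate; IC50 derived.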

The nature of data set [2]: Growth inhibition of human HT-29 cells measured after 72 hrs by SRB assay. The class given is functional, cell-based. The conditions noted are these: HT-29, 72 h. A digest of the protocol: as §1
Background: Sulforhodamine B stains cellular protein and so reports cell mass.

Data set [3] in a line: Growth inhibition of human HT-29 cells assessed as mitochondrial activity measured after 72 hrs by MTT assay. The class given is functional, cell-based. The conditions noted are these: HT-29, 72 h. An outline of the steps: (§2)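 Seeded 20000 cells/well in DMEM+glutamax, NEAA, P/S, FBS; after 1 day treated 1, 5, 10, 25 μM in serum-free medium (DMSO under 0.1%) for 3 days. MTT (5 mg/ml in PBS) 2 h at 37 °C, 10% CO2 in dark; formazan dissolved in DMSO, absorbance 570 nm; triplicate; IC50 derived.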
(Formazan colour is commonly taken as a measure of viable cells.)

Data set [4] can be described thus: Growth inhibition of CHOK1 cells measured after 72 hrs by SRB assay. The conditions noted are these: Cricetulus griseus, CHO-K1, 72 h. The class given is functional, cell-based. An outline of the steps:
as §1

The test system of data set [5] is CHO. As to the kind of experiment: Effect on oxidative stress in CHO cells assessed as intracellular ROS level at 10 uM after overnight incubation by DCFH-DA staining based fluorescence assay relative to control. The class given is functional, Cricetulus griseus. A digest of the protocol:
(§3)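 Cells grown in DMEM+glutamax, 1% NEAA, 1% P/S, 10% FBS; seeded 20000/well, treated at confluency overnight in serum-free medium, DMSO under 0.1% final. Loaded with 20 μM DCFH-DA 30 min at 37 °C, 10% CO2; washed, phenol red-free medium 1 h, then serum-free medium; fluorescence ex 485/em 535 nm. Percent of untreated; two-tailed unequal-variance t-test, n≥6.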

For data set [6], the system named is EA.hy 926. Briefly: Effect on oxidative stress in human EAhy926 cells assessed as intracellular ROS level at 10 uM after overnight incubation by DCFH-DA staining based fluorescence assay relative to control. The class given is functional. An outline of the steps: as §3
The nature of data set [7]: Growth inhibition of undifferentiated human Caco2 cells assessed as mitochondrial activity measured after 72 hrs by MTT assay. The class given is functional, cell-based. The conditions noted are these: Caco-2, 72 h. A digest of the protocol: as §2
Data set [8] relates to Caco-2. As to the kind of experiment: Effect on oxidative stress in undifferentiated human Caco2 cells assessed as intracellular ROS level at 1 uM after overnight incubation by DCFH-DA staining based fluorescence assay relative to control. The class given is functional. A digest of the protocol:
as §3

A short description of data set [9]: Growth inhibition of differentiated human Caco2 cells assessed as mitochondrial activity measured after 72 hrs by MTT assay. The class given is cell-based. The conditions noted are these: Caco-2, 72 h. An outline of the steps:
as §2

Data set [10] relates to Caco-2. Briefly: Effect on oxidative stress in undifferentiated human Caco2 cells assessed as intracellular ROS level at 10 uM after overnight incubation by DCFH-DA staining based fluorescence assay relative to control. The class given is functional. A digest of the protocol:
as §3

The nature of data set [11]: Growth inhibition of differentiated human Caco2 cells measured after 72 hrs by SRB assay. The class given is cell-based. The note with it: Caco-2, 72 h. A digest of the protocol:
as §1

A short description of data set [12]: Solubility of the compound in serum-free DMEM assessed as compound concentration required for crystal formation measured after 1 day by microscopic analysis. The class given is physicochemical. The conditions noted are these: 24 h. A digest of the protocol:
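Compound at 0, 0.5, 1, 5, 10, 25 and 50 μM in serum-free DMEM incubated 1 day at 37 °C, 10% CO2, then examined for crystal formation.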

A short description of data set [13]: Growth inhibition of CHOK1 cells assessed as mitochondrial activity measured after 72 hrs by MTT assay. The conditions noted are these: Cricetulus griseus, CHO-K1, 72 h. The class given is functional, cell-based. An outline of the steps:
as §2

Data set [14] concerns EA.hy 926. As to the kind of experiment: Effect on oxidative stress in human EAhy926 cells assessed as intracellular ROS level at 1 uM after overnight incubation by DCFH-DA staining based fluorescence assay relative to control. The class given is functional. An outline of the steps: as §3
Data set [15] deals with HT-29. As to the kind of experiment: Effect on oxidative stress in human HT-29 cells assessed as intracellular ROS level at 1 uM after overnight incubation by DCFH-DA staining based fluorescence assay relative to control. The class given is functional. A digest of the protocol:
as §3

The nature of data set [16]: Growth inhibition of undifferentiated human Caco2 cells measured after 72 hrs by SRB assay. The class given is functional, cell-based. The note with it: Caco-2, 72 h. A digest of the protocol: as §1
Data set [17] concerns HT-29. As to the kind of experiment: Antioxidant activity in human HT-29 cells assessed as decrease in intracellular ROS level after overnight incubation by DCFH-DA staining based fluorescence assay.
Data set [18] in a line: Growth inhibition of human EAhy926 cells assessed as mitochondrial activity measured after 72 hrs by MTT assay. The class given is cell-based. The note with it: EA.hy 926, 72 h. A digest of the protocol:
as §2

Data set [19] has as its system CHO. Briefly: Effect on oxidative stress in CHO cells assessed as intracellular ROS level at 1 uM after overnight incubation by DCFH-DA staining based fluorescence assay relative to control. The class given is functional, Cricetulus griseus. A digest of the protocol: as §3
The nature of data set [20]: Antioxidant activity assessed as trolox equivalent of ferric ion reducing activity using Fe3+-TPTZ by measuring Fe2+-TPTZ formation after 4 mins by UV-vis spectrophotometry based FRAP assay. The class given is functional. A digest of the protocol:
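FRAP reagent: 300 mM acetate buffer, 10 mM TPTZ in ethanol and 20 mM FeCl3 (in dilute HCl) combined 10:1:1, TPTZ and iron freshly made. Sample mixed 1:9 with reagent; absorbance 593 nm after 4 min. Expressed as trolox equivalents per μM from slope of linear plot versus analog concentration.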

Data set [21] is described as follows: Antioxidant activity assessed as inhibition of DPPH radical activity at 1 uM measured after 30 mins under dark conditions by spectrophotometric analysis relative to control. The class given is functional.
The subject of data set [22] is HT-29. As to the kind of experiment: Effect on oxidative stress in human HT-29 cells assessed as intracellular ROS level at 10 uM after overnight incubation by DCFH-DA staining based fluorescence assay relative to control. The class given is functional. A digest of the protocol:
as §3

For data set [23], the system named is HT-29. As to the kind of experiment: Antioxidant activity in human HT-29 cells assessed as decrease in intracellular ROS level after overnight incubation by DCFH-DA staining based fluorescence assay. The class given is functional, cell-based. A digest of the protocol: as §3

Consider `COc1cc(/C=C/C(=O)CC(=O)/C=C/c2ccc(O)c(OC)c2)ccc1O` [CURCUMIN], for which the 50% inhibitory concentration (IC50) in [1], in [2], in [3], in [4], in [7] and in [9] was > 25 µM throughout. In addition, the IC50 is > 25 µM in data set [11], 7.5 µM in data set [13], > 25 µM in [16] and > 25 µM in data set [18]. For the same molecule, the Activity in the data set on CHO [5] worked out at 97%; with EA.hy 926 [6] it was 88%; with Caco-2 [8] it was 84%; in the data set with Caco-2 [10] it was 77%; with EA.hy 926 [14], 91%; with HT-29 [15], 67%. Besides, the Activity result in the data set on HT-29 [17] is “Dose-dependent effect”; with CHO [19], 112%; in [20], 1 µMequiv/µM; in the data set on HT-29 [22] it was 65%; with HT-29 [23], “Dose-dependent effect”. Further, the solubility in data set [12] was found to be 0.5 µM (≈ 0.184 µg/mL). The inhibition in [21] is 0.15%.
For the molecule `CC(=O)Oc1ccc(/C=C/C(=O)/C=C(/C=C/c2ccc(OC(C)=O)cc2)NCC(C)C)cc1`, the IC50 in data set [1] is > 25 µM; in [2], 22.6 µM; in data set [3], 13.7 µM; in [4] it was > 25 µM; in data set [7], > 25 µM; in data set [9], > 25 µM. Further, the IC50 in [11], in data set [13], in data set [16] and in [18] was > 25 µM each time. Further, the Activity turned out to be 142% in the data set on CHO [5]; 53% in the data set with EA.hy 926 [6]; 102% in the data set with Caco-2 [8]; 85% with Caco-2 [10]; 60% in the data set on EA.hy 926 [14]; 92% in the data set with HT-29 [15]. Further, the values for the Activity (with CHO [19]; in data set [20]; in the data set on HT-29 [22]) were 152%, 0.01 µMequiv/µM and 99%, respectively. Besides, in data set [12], the solubility came out at 25 µM (≈ 11.2 µg/mL). Besides, in data set [21], the inhibition worked out at 0%.
For the molecule `COc1cc(/C=C/C(=O)/C=C(/C=C/c2ccc(O)c(OC)c2)NC2CCCCC2)ccc1O`, the IC50 in data set [1], in data set [2], in data set [3], in data set [4], in data set [7] and in data set [9] was > 25 µM each time. For the same molecule, the IC50 in data set [11] was > 25 µM; in data set [13], 24.7 µM; in data set [16] it was 5.1 µM; in data set [18], > 25 µM. Moreover, the Activity is 122% with CHO [5]; 191% in the data set with EA.hy 926 [6]; 88% with Caco-2 [8]; 63% in the data set on Caco-2 [10]; 91% in the data set with EA.hy 926 [14]; 80% with HT-29 [15]. Besides, the values for the Activity (in the data set on CHO [19]; in [20]; with HT-29 [22]) were 137%, 0.83 µMequiv/µM and 74%, respectively. In addition, in [12], the solubility was determined as 25 µM (≈ 11.2 µg/mL). Further, the inhibition in [21] worked out at 0.13%.
As for `CCC(C)NC(=C\C(=O)/C=C/c1ccc(O)c(OC)c1)/C=C/c1ccc(O)c(OC)c1` (configuration not stated), the IC50 was > 25 µM in data set [1]; 22.3 µM in data set [2]; > 25 µM in data set [3]; > 25 µM in [4]; > 25 µM in data set [7]; > 25 µM in data set [9]. The IC50 in [11], in data set [13], in [16] and in data set [18] was > 25 µM in each case. Further, the Activity with CHO [5] amounted to 112%; in the data set on EA.hy 926 [6] it was 184%; in the data set with Caco-2 [8], 91%; in the data set with Caco-2 [10], 66%; in the data set on EA.hy 926 [14] it was 85%; in the data set with HT-29 [15], 99%. The Activity with CHO [19] was 107%; in data set [20], 1.08 µMequiv/µM; with HT-29 [22], 90%. The solubility in data set [12] is 50 µM (≈ 21.2 µg/mL). The inhibition in data set [21] is 0.13%.
Turning to `COc1cc(/C=C/C(=O)/C=C(/C=C/c2ccc(OC(C)=O)c(OC)c2)NC2CCCCC2)ccc1OC(C)=O`, the IC50 in data set [1] was > 25 µM; in data set [2] it was > 25 µM; in data set [3], > 25 µM; in [4] it was > 25 µM; in [7], 9.7 µM; in data set [9] it was > 25 µM. In addition, the IC50 in data set [11] is > 25 µM; in data set [13], 10.1 µM; in data set [16] it was 4.4 µM; in data set [18], > 25 µM. Further, the Activity in the data set with CHO [5] amounted to 122%; in the data set with EA.hy 926 [6], 113%; in the data set on Caco-2 [8] it was 89%; in the data set with Caco-2 [10], 62%; with EA.hy 926 [14], 101%; in the data set with HT-29 [15] it was 96%. The Activity was 89% in the data set on CHO [19], 0.04 µMequiv/µM in data set [20] and 94% in the data set with HT-29 [22]. Moreover, the solubility in [12] was determined as 5 µM (≈ 2.67 µg/mL). The inhibition in [21] turned out to be 0.01%.

In general, IC50 refers to the concentration at which inhibition is half-maximal. As usually defined, the solubility is the dissolved amount per volume that the medium holds. The inhibition is the share of the control response that was lost under treatment.
